Screening data deposited in PubChem by several laboratories.
hERG rescue: compounds protecting human hERG from proarrhythmic drug block | Q12809 | CHO-hERG, FluxOR thallium flux, dofetilide IC70 present | activation (rescue from dofetilide block), less the hit threshold, % at 10 µM | 310,000 compounds, 0.51% hits | AID 1511;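 active means activation above the mean of controls blocked by dofetilide plus 5 SD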;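 further: thallium influx through hERG after potassium depolarization seen as dye fluorescence rise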
KCNQ1 pot: potentiates or activates the human KCNQ1 potassium channel; CHO-K1 KCNQ1, thallium flux FluxOR fluorescence; hits give high values; P51787; 310,000 compounds, 0.35% hits; B-score at 10 µM; AID 2648;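 active means fluorescence ratio B-score, a plate-corrected score, at least three library SD, with initial intensity B-score within 5 SD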
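Assay system: CHO-K1 cells stably expressing KCNQ1; Medium: assay buffer with matched DMSO; Also added: K+/Tl+ depolarizing stimulus; Dosing: single dose; Timing: dye 90 min, compound 20 min, room temperature; Measured by: kinetic FluxOR thallium fluorescence, 10-s 1-Hz baseline, 110-s post-stimulus read; Read-out: peak-minus-minimum fluorescence over initial fluorescence, negative-control normalized, B-scored.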
Cl transport mod: KCC2 (human) Cl- transport modulation; KCC2 cells, thallium flux FluoZin-2 fluorescence; B-score of Tl+ flux slope (higher = more flux/activation; lower = inhibition) at 10 µM; 190,000 compounds, 2.2% hits;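 active means thallium flux slope and its plate-corrected score both differing from the plate sample mean at a set confidence after two filtering rounds, in either direction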;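 further: slope of fluorescence scaled to starting intensity during 10 to 20 s after thallium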
KCNK3 inh: human KCNK3 channel inhibition, primary screen; O14649; 340,000 compounds, 0.84% hits; B-score at 10 µM; CHO-KCNK3 thallium flux, FluxOR fluorescence; hits give low values;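 active means B-score under library mean minus 4 SD, starting fluorescence ratio at most library mean plus 5 SD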;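 further: more negative B-score means stronger inhibition of thallium flux through KCNK3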
KCNK9 inh: blocks the human KCNK9 two-pore domain potassium channel | 310,000 compounds, 1.2% hits | HEK293 KCNK9, FluxOR thallium flux fluorescence; hits give low values | B-score at 10 µM | Q9NPC2 | AID 488922;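 active means ratio B-score over 3 SD below the library mean, with starting fluorescence within 5 SD of its mean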;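 further: negative B-score means less thallium flux so channel inhibition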
KCNQ1 block: blocks the human KCNQ1 potassium channel; P51787; CHO-K1 KCNQ1, FluxOR thallium flux fluorescence; hits give high values; B-score at 10 µM; 310,000 compounds, 1.3% hits; AID 2642;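 active means compounds whose thallium flux B-score, printed positive for inhibition, exceeds three library SD while starting fluorescence stays within three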;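 further: channel opened by potassium depolarization with thallium stimulus after 20 min compound exposure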
KCNK9 inh conf: confirmation of human KCNK9 potassium channel inhibitors. HEK293 KCNK9 cells, FluxOR thallium flux fluorescence. 4,900 compounds, 43% hits. inhibition, % at 10 µM. AID 492992. shares compounds with KCNK9 inh;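 active means thallium signal inhibited by more than 5 SD of the compound-free buffer control wells, on both duplicate plates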;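 further: 0% = assay buffer control wells without compound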
Kir2-1 spec: mouse Kir2.1 off-target activity of KCNK9 modulators; shares compounds with KCNK9 inh; Kir2.1 cells, FluxOR thallium flux fluorescence; inhibition, % at 10 µM; 4,900 compounds, 4% hits; AID 492993;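 active means thallium signal drop more than 5 SD beyond the mean of the no-compound control wells, seen in both duplicate plates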;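 further: signal is fluorescence rise after thallium addition divided by baseline fluorescence; plate controls were assay buffer only for no effect and full block by chlorpromazine control for full effect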
KCNK9 uninduced: second counter-screen for KCNK9 modulators: effect in non-induced cells; shares compounds with KCNK9 inh; non-induced KCNK9-HEK293, FluxOR thallium flux; inhibition, % at 10 µM; 4,900 compounds, 40% hits;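 active means thallium signal drop beyond 5 SD of the untreated control mean, on both duplicate plates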;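 further: plate controls were buffer only IC0 wells for no effect and SID17386958 at its maximal inhibitory level for full effect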
* marks the source's active call; other numbers are inactive results. Sampled rows, rich in hits. Any-hit rate of the full collection: about 4.1%.

For COc1cc2c(cc1OC)C(Cc1ccccc1[N+](=O)[O-])=NCC2 the results were KCNK3 inh inactive.
For Nc1ncnc2c1ncn2[C@@H]1O[C@H](CNCC(O)CO)[C@@H](O)[C@H]1O (stereo partly drawn) the results were KCNK3 inh inactive.
`Cc1cc(C(=O)CSc2nn3c(=O)c(C(C)(C)C)nnc3s2)c(C)n1C1CC1` gave hERG rescue -13, KCNQ1 pot inactive, Cl transport mod -0.13, KCNK3 inh inactive, KCNK9 inh inactive, KCNQ1 block inactive, KCNK9 inh conf inactive, Kir2-1 spec inactive and KCNK9 uninduced inactive.
CC(=O)Nc1cc2c(c([N+](=O)[O-])c1C)C(C)(C)CC2(C)C was read as KCNK3 inh inactive.
For O=C1ON=C(c2ccccc2)/C1=C/c1ccc(O)c(O)c1 the results were hERG rescue -16, KCNQ1 pot inactive, KCNK3 inh inactive, KCNK9 inh inactive and KCNQ1 block inactive.
For COc1ccc(C(CCNCc2ccc(F)cc2)c2ccc(F)cc2)cc1 (stereo not drawn) the results were hERG rescue -15, KCNQ1 pot inactive, Cl transport mod 1.9, KCNK3 inh inactive, KCNK9 inh inactive and KCNQ1 block inactive.
Screening Cc1ccccc1OCC(O)COc1ccccc1C returned KCNK3 inh inactive.
For CCOC(=O)Cn1cnc2scc(-c3ccc(C)c(C)c3)c2c1=O the results were hERG rescue -6, KCNQ1 pot inactive, KCNK3 inh inactive, KCNK9 inh inactive, KCNQ1 block inactive, KCNK9 inh conf inactive, Kir2-1 spec inactive and KCNK9 uninduced inactive.
Screening Cc1c(C#N)c2ccccc2n1C returned hERG rescue -8, KCNQ1 pot inactive, Cl transport mod 0.035, KCNK3 inh inactive, KCNK9 inh inactive and KCNQ1 block inactive.
Cc1ccc([C@H]2C(C(=O)O)=CC[C@@H](c3ccc(Cl)c(Cl)c3)N2S(=O)(=O)c2ccc(C)cc2)cc1 was read as KCNK3 inh inactive.
For Cc1ccc(/C=N/N2CCN(c3ccccn3)CC2)o1 the results were hERG rescue -10, KCNQ1 pot inactive, Cl transport mod -0.061, KCNK3 inh inactive, KCNK9 inh inactive and KCNQ1 block inactive.
Screening CCCc1ccc(Oc2cn[nH]c2-c2ccc(O)c(C)c2O)cc1 returned hERG rescue -16, KCNQ1 pot inactive, Cl transport mod 0.27, KCNK3 inh inactive, KCNK9 inh -9.9*, KCNQ1 block inactive, KCNK9 inh conf 56%*, Kir2-1 spec inactive and KCNK9 uninduced 44%*.
Cc1ccc(N(CCCCN2C(=O)c3ccccc3C2=O)C(=O)c2cccs2)cc1 was read as hERG rescue -11, KCNQ1 pot inactive, Cl transport mod -0.044, KCNK3 inh inactive, KCNK9 inh inactive, KCNQ1 block inactive, KCNK9 inh conf inactive, Kir2-1 spec inactive and KCNK9 uninduced inactive.
For Cc1ccccc1Nc1nnc(SCc2cc([N+](=O)[O-])cc3c2OCOC3)s1 the results were hERG rescue -8, KCNQ1 pot inactive, Cl transport mod -1.1, KCNK3 inh inactive, KCNK9 inh -8.9*, KCNQ1 block inactive, KCNK9 inh conf inactive, Kir2-1 spec inactive and KCNK9 uninduced inactive.
For O=C(Nc1nccs1)c1cc2sccc2n1Cc1ccc(F)cc1 the results were hERG rescue -11, KCNQ1 pot inactive, Cl transport mod 0.11, KCNK3 inh inactive, KCNK9 inh inactive and KCNQ1 block inactive.
For O=C(c1ccccc1)C1C(=O)c2ccccc2C1=O the results were hERG rescue -6, KCNQ1 pot inactive, KCNK3 inh inactive, KCNK9 inh inactive and KCNQ1 block inactive.
`CCCCC/C=C/C1=CC(=O)C[C@H](c2ccc(OC)c(OC)c2)C1` gave KCNK3 inh inactive.
`COc1cc(/C=C(/C#N)C(=O)NC(C)c2ccccc2)cc(OC)c1O` (stereo not drawn) gave hERG rescue -8, KCNQ1 pot inactive, KCNK3 inh inactive, KCNK9 inh inactive and KCNQ1 block inactive.
Screening O=Cc1cc(Cl)ccc1OCCN1CCC(Cc2ccccc2)CC1 returned hERG rescue -26, KCNQ1 pot inactive, KCNK3 inh inactive, KCNK9 inh inactive, KCNQ1 block inactive, KCNK9 inh conf inactive, Kir2-1 spec inactive and KCNK9 uninduced inactive.
Cc1nc(NC(=O)c2ccccc2)sc1C1(C)CC(c2c(Cl)cccc2Cl)=NO1 (stereo not drawn) was read as hERG rescue -17, KCNQ1 pot inactive, Cl transport mod -0.53, KCNK3 inh inactive, KCNK9 inh -9.8*, KCNQ1 block inactive, KCNK9 inh conf 55%*, Kir2-1 spec inactive and KCNK9 uninduced 36%*.
`Cn1ccnc1SCC(=O)n1c2c(c3ccccc31)CCCC2` gave hERG rescue -5, KCNQ1 pot inactive, Cl transport mod -1.9, KCNK3 inh inactive, KCNK9 inh inactive, KCNQ1 block inactive, KCNK9 inh conf inactive, Kir2-1 spec inactive and KCNK9 uninduced inactive.
For C=CCN(C(=O)c1oc2c(Cl)cc(C)cc2c1C)C1CCS(=O)(=O)C1 (stereo not drawn) the results were hERG rescue -7, KCNQ1 pot inactive, KCNK3 inh inactive, KCNK9 inh inactive, KCNQ1 block inactive, KCNK9 inh conf inactive, Kir2-1 spec inactive and KCNK9 uninduced inactive.
COc1cc(NS(=O)(=O)c2ccc(N/C=C(\C#N)c3nc4cc(Cl)ccc4o3)cc2)nc(OC)n1 was read as hERG rescue -8, KCNQ1 pot inactive, Cl transport mod -0.11, KCNK3 inh inactive, KCNK9 inh inactive, KCNQ1 block inactive, KCNK9 inh conf inactive, Kir2-1 spec inactive and KCNK9 uninduced inactive.
For CC1CCN(C(=O)COC(=O)c2ccc(F)c(S(=O)(=O)N3CCOCC3)c2)CC1 the results were hERG rescue -5, KCNQ1 pot inactive, KCNK3 inh inactive, KCNK9 inh inactive, KCNQ1 block inactive, KCNK9 inh conf inactive, Kir2-1 spec inactive and KCNK9 uninduced inactive.
